# Results as given in ChEMBL document CHEMBL2396530, “In vitro and in vivo evaluation of polymethylene tetraamine derivatives as NMDA receptor channel blockers” (Bioorg Med Chem Lett, 2013).
# Activity calls are given as the source filed them. The calls are words filed in the database; no cut-off is given here.
# What was measured:
# [1] = test system: Mus musculus; assay: Antithrombotic activity in photochemically-induced thrombosis C57B/L mouse model assessed as decrease in brain infarction size at 1 to 10 mg/kg, iv after 24 hrs; format: functional, organism-based
# [2] = molecular target: Glutamate NMDA receptor; GRIN1/GRIN2A (Homo sapiens, UniProt Q05586+Q12879); assay: Antagonist activity at recombinant GluN1/GluN2A receptor (unknown origin) expressed in Xenopus laevis oocytes assessed as inhibition of glycine/glutamate-induced inward current at -70mV by two-electrode voltage clamp assay; format: cell-based, Oocyte
# Chain of Glutamate NMDA receptor; GRIN1/GRIN2A (Q12879 whole entry, other chains not shown): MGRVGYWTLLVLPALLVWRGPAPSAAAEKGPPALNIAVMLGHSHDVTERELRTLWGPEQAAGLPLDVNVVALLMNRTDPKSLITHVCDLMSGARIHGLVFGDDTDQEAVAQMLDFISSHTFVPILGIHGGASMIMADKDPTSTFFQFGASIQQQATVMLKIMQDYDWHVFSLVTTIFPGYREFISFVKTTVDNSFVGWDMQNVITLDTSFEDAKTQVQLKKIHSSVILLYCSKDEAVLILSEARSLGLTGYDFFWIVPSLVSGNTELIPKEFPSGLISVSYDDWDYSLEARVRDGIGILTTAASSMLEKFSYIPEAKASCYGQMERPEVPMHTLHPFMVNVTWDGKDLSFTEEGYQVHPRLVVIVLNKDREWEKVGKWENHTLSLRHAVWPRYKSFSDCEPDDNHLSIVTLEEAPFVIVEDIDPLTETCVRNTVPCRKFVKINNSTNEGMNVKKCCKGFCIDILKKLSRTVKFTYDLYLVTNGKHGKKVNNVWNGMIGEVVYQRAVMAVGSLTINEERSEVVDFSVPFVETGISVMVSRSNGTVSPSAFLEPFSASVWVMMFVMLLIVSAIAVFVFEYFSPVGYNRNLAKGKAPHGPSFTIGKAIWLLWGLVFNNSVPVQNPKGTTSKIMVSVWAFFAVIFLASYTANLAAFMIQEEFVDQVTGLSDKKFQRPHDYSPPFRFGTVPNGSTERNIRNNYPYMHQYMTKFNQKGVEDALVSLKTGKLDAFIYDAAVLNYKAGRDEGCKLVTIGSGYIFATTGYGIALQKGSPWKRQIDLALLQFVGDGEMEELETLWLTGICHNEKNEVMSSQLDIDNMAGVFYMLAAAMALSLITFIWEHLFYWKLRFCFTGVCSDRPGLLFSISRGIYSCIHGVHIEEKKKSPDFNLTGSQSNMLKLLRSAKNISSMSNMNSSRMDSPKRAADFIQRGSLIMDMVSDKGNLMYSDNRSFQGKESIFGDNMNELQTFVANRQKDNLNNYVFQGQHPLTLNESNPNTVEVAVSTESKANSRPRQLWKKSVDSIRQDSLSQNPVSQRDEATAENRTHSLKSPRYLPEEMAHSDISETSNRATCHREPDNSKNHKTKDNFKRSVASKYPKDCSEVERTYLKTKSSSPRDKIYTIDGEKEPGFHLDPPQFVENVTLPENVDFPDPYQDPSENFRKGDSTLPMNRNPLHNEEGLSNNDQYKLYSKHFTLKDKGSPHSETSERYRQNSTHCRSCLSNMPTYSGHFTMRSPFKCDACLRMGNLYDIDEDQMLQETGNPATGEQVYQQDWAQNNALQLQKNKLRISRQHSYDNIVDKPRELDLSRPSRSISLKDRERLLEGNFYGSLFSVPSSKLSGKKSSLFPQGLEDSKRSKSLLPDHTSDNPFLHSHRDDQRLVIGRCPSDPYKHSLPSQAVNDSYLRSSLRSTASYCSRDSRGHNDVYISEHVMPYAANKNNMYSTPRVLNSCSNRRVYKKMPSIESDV
# Method in brief: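 Xenopus oocytes injected with GluN1 plus GluN2A cRNA at 1:5 ratio (0.1–4 ng GluN1 plus 0.5–20 ng GluN2A). Two-electrode voltage clamp at -70 mV. Receptors activated by superfusing glycine and glutamate (10 µM). Inward currents recorded. Concentration–inhibition curves built from 5 concentrations per compound to give IC50.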
# [3] = test system: Mus musculus; assay: Antithrombotic activity in photochemically-induced thrombosis C57B/L mouse model assessed as decrease in brain infarction size at 10 mg/kg, iv after 24 hrs; format: functional, organism-based; parameters: dose 10 mg/kg
# [4] = test system: Mus musculus; assay: Antithrombotic activity in photochemically-induced thrombosis C57B/L mouse model assessed as decrease in brain infarction size at 0.4 mg/kg, iv after 24 hrs; format: functional, organism-based; parameters: dose 0.4 mg/kg
Structure (SMILES),Activity [1],IC50 [2] [nM],Activity [3],Activity [4]
COc1ccccc1CNCCCCCCNCCCCCCCCNCCCCCCNCc1ccccc1OC [METHOCTRAMINE],inactive,138,–,–
c1ccc(C(CNCCCCCCNCCCCCCCCCCCCNCCCCCCNCC(c2ccccc2)c2ccccc2)c2ccccc2)cc1,inactive,4.2,–,–
COc1ccccc1CNCCCCCCCCNCCCCCCNCCCCCCCCNCc1ccccc1OC,inactive,257,–,–
CC12CC3CC(C)(C1)CC(N)(C3)C2,–,–,Active,–
COc1ccccc1CNCCCCCNCCCCCCNCCCCCNCc1ccccc1OC,–,315,–,Active
COc1ccccc1CNCCCCCNCCCCCCCCCCNCCCCCNCc1ccccc1OC,inactive,89.3,–,–
c1ccc(C(CNCCCCCCNCCCCCCCCNCCCCCCNCC(c2ccccc2)c2ccccc2)c2ccccc2)cc1,inactive,11,–,–
